Cneo AK release: Cryptococcus neoformans lysis via adenylate kinase release | AID 651654 | lysis activity, % at 15 µM | actives 0.2% (n = 360,000) | C. neoformans lysis, adenylate kinase release luminescence, 4 h; normalised: neutral wells 0, clomiphene wells 100;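 active = mean lysis activity across replicates of at least 80%, whatever share of replicates individually reach that level; inactive = mean lysis activity below 80%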
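Assay system: Cryptococcus neoformans yeast cells / Dosing: single-point compound dose / Timing: 4 h at 37 °C static, read 1 h later / Measured by: luminescence of released adenylate kinase using an AK detection reagent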
miR-122 sensor: inhibitors of miR-122 in Huh7 cells | Huh7 miR-122 Renilla luciferase sensor, 48 h; neutral wells = 0, positive control = 100 | activation (reporter increase), % at 12.5 µM | actives 0.3% (n = 340,000);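 active = mean replicate activation score at least 90 and every replicate individually at or above 90; inconclusive = only one of the two criteria met; inactive = neither criterion met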;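 also: higher luciferase means less miR-122 activity so hits act as miR-122 inhibitors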
INS-1E GSIS act: primary screen for activators of insulin secretion dependent on glucose, INS-1E cells, GLuc reporter luminescence; INS-1E GLuc reporter insulin secretion, 2-3 h; activation, % at 16.6 µM; actives 0.61% (n = 370,000); AID 743287;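 active = lowest replicate activation of at least 40%, so every replicate reaches that level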;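 also: 0% = median of neutral control wells and 100% = median of IBMX positive control wells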
Rtt109 HAT inh: C. albicans Rtt109 histone acetyltransferase inhibition; purified Rtt109/Vps75, ThioGlo CoA-SH fluorescence, 4 h; Q5AAJ8; inhibition, % at 34.9 µM; actives 0.16% (n = 330,000);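 active = inhibition of at least 50% in every replicate; inconclusive = best replicate reaches 50% inhibition but some replicates fall short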
Target sequence (Q5AAJ8 whole entry, looked up): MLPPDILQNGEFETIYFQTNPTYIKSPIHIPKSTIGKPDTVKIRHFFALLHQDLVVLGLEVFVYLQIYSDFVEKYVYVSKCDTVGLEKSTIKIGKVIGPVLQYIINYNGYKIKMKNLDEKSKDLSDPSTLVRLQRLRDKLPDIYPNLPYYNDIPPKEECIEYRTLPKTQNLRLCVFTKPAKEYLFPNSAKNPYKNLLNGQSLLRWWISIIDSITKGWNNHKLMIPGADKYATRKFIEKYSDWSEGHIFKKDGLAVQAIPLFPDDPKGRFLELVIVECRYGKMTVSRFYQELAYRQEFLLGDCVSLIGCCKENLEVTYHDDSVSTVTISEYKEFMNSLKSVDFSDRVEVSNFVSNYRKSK
dFosB activator: activators of mouse delta FosB homodimer. activation, % at 25 µM. purified delta FosB, TAMRA-CDK5 oligo fluorescence polarization; percent of positive-control signal above neutral wells. P13346. actives 0.99% (n = 340,000);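 active = mean activation above about 17%, with every replicate also reaching it, limit read from the data, passing the limit was not always enough; inconclusive = only one of the two conditions met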
Target sequence (P13346 whole entry, looked up): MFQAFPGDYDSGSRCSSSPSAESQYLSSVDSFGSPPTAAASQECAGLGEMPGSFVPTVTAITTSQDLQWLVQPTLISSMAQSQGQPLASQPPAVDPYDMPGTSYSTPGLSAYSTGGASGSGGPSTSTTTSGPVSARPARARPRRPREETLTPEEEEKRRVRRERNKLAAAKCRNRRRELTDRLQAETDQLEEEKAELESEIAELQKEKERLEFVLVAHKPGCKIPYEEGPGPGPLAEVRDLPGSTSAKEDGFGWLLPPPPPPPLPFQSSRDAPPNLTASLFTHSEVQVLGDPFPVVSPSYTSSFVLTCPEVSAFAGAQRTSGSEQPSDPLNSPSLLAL
Env fusion inh: inhibitors of HIV Env-mediated cell fusion; HeLa-JRFL Env/CEM21 cell fusion, luciferase; inhibition, % at 12.3 µM; actives 1.1% (n = 360,000);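 active = mean replicate inhibition score of at least 50 and every replicate individually at or above 50; inconclusive = only one of the two criteria met; inactive = mean below 50 and not all replicates reaching 50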;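 also: 0% = plate neutral controls and 100% = maraviroc near 300 nM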
Active calls of the source: *; ? = inconclusive; / = no result given; ! = not confirmed by another sample; [ ] = dose if it differs, or a comment. This is a sample that favours compounds with a hit; in the whole collection about 2.4% have one here.

SMILES	Cneo AK release	miR-122 sensor	INS-1E GSIS act	Rtt109 HAT inh	dFosB activator	Env fusion inh
CC(=O)N1CC[C@@H]2[C@@H](CO)N(C)c3ccc(-c4ccccc4)cc3[C@@H]21	5.3	10.3[16.7 µM]	-5.8	/	/	/
CCOc1ccc(C(=O)NCC(=O)OCCN2C(=O)c3ccccc3C2=O)cc1OCC	-0.4	/	57.0*	-10.0	-5.1	/
CCSc1nsc(NC(=O)Nc2ccc(F)cc2F)n1	0.9	-4.1	/	2.3	22.9*	/
COc1ccc(-c2cn(-c3ccccc3)c(=S)[nH]2)cc1OC	1.0	-17.6	-3.5	-0.6	-7.3	62.2*
O=C(/C=C/c1ccc2c(c1)OCO2)NCCSCc1cccc(Cl)c1	0.0	115.4*	-34.6	7.5	2.6	9.8
C[C@@H]1CN([C@@H](C)CO)C(=O)c2cc(C#CC3(O)CCCC3)cnc2O[C@@H]1CN(C)C(=O)C1CC1	/	-5.3[16.7 µM]	1.9	/	/	-4.3[16.7 µM]
CO[C@@H]1CN(C)C(=O)c2ccc(NC(=O)c3ccc(F)cc3)cc2OC[C@@H](C)NC[C@@H]1C	/	/	5.0	/	/	/
COc1ccc2c3c(n(C)c2c1)[C@H](CO)NCC31CCN(S(=O)(=O)c2ccccc2)CC1	/	/	10.0	/	/	/
COc1ccc(-n2nc(C(=O)NCC(=O)NCc3ccc(F)cc3)c3ccccc3c2=O)cc1OC	1.3	-2.2	5.3	-16.7	125.8*	3.0
CCCC(=O)C1=C(SCC)CC(C)(C)C(C(=O)OC)C1=O (stereo not given)	0.0	-3.0	/	18.1	-7.7	/
C[C@H]1CN([C@@H](C)CO)C(=O)c2cccc(NC(=O)C3CCOCC3)c2O[C@H]1CN(C)CC1CCCCC1	-0.6	28.7[16.7 µM]	11.3	/	/	-6.3[16.7 µM]
Cc1ccc(C(=O)OCC(=O)N2c3ccccc3NC(=O)C2(C)C)cc1S(=O)(=O)N1CCCCC1	1.7	/	15.5	1.7	-1.9	59.1*
C[C@@H]1CN([C@@H](C)CO)C(=O)c2cc(NC(=O)Nc3ccc4c(c3)OCO4)ccc2O[C@H]1CN(C)S(=O)(=O)c1ccc(Cl)cc1	-1.8	-2.1[16.7 µM]	23.0	/	/	-1.7[16.7 µM]
N#C[C@@H]1[C@H](c2ccc(-c3ccccc3F)cc2)[C@@H](CO)N1C(=O)Cc1ccccc1	4.8	/	-16.7	/	/	57.6*[16.7 µM]
COc1ccc2[nH]c(=O)c(CN(Cc3cccs3)Cc3nnnn3Cc3ccccc3)cc2c1	2.2	3.3	/	/	-7.0	98.2*
Cc1nc(Nc2ccc(O)cc2)c2c3c(sc2n1)CCCC3	2.5	15.8	3.1	-7.8	-8.5	11.7
CCOc1ccc(Br)cc1S(=O)(=O)NC1CCCC1	-1.0	92.8*	/	-3.6	-8.3	/
CCCOc1ccc(C2C(=O)N(C3CCCCCC3)CC(=O)N2Cc2ccco2)cc1OC (stereo not given)	8.5	-4.0	/	0.1	-16.7	58.5*
C[C@H]1CN([C@@H](C)CO)S(=O)(=O)c2ccc(-c3cccc(C#N)c3)cc2O[C@@H]1CN(C)C(=O)c1ccc(F)cc1	1.3	10.1[16.7 µM]	-27.8	/	/	-4.6[16.7 µM]
OCCN=C1CCCc2c1[nH]c1ccc(Br)cc21	/	0.4	/	14.2	4.1	/
CCOC(=O)c1c2n(c3ccc(OC(C)=O)cc13)CCC2	-2.3	-2.9	47.6*	0.1	-10.2	-28.1
CC(C)NC1CCC(Nc2ccnc3cc(Cl)ccc23)CC1 (stereo not given)	-10.6	2.7	23.5	0.1	17.5*	-3.5
Cc1nc2ccc(C(=O)N3c4ccccc4N=C(c4ccc(C(F)(F)F)cc4)C3C(=O)NC(C)(C)C)cc2[nH]1 (stereo not given)	/	/	9.2	/	/	88.9*
Cc1ccc(S(=O)(=O)N2CC3(O)CN(C(=O)OC(C)C)N(C(=O)OC(C)C)CC3(OC(=O)NC3CC3)C2)cc1 (stereo not given)	/	/	-1.0	/	/	-13.4
CN1CCN(CCCN2c3ccccc3Sc3ccc(Cl)cc32)CC1	14.2	4.4	/	53.5*!	11.9	-84.4
SMILES	Cneo AK release	miR-122 sensor	INS-1E GSIS act	Rtt109 HAT inh	dFosB activator	Env fusion inh
Cc1ccc(NS(=O)(=O)c2cc(C(=O)NCCSc3ccc(C)cc3)ccc2C)cc1	11.4	114.8*	/	5.1	-3.2	97.0*
O=C(c1ccccn1)N1CC[C@@H]2[C@@H](CO)Nc3ccc(-c4ccc(F)cc4)cc3[C@@H]21	3.0	7.1[16.7 µM]	5.2	/	/	/
COCCNC(=O)C[C@@H]1C[C@H]2c3cc(NC(=O)Cc4ccncc4)ccc3O[C@H]2[C@@H](CO)O1	-5.8	-3.2[16.7 µM]	20.4	/	/	-0.4[16.7 µM]
Cc1ccc(-c2cnc3c(c2)C(=O)N([C@@H](C)CO)C[C@H](C)[C@H](CN(C)S(C)(=O)=O)O3)cc1	/	-5.2[16.7 µM]	12.1	/	/	4.5[16.7 µM]
CC(NNC(=S)N1CCCCCC1)c1ccc2ccccc2n1 (stereo not given)	/	/	-9.9	/	/	68.8*
Nn1cnc2c(c1=O)C1(CCCCC1)Cc1ccccc1-2	/	/	1.8	1.2	-5.9	32.4
C[C@@H]1CN([C@@H](C)CO)C(=O)c2cc(NC(=O)Nc3ccccc3)ccc2O[C@@H]1CN(C)C(=O)Nc1cccc2ccccc12	108.2*	17.2[16.7 µM]	-12.3	/	/	25.3[16.7 µM]
O=C(Nc1ccc(OCC(F)(F)C(F)F)c(C(F)(F)F)c1)c1ccccc1O	-8.2	-7.5	/	10.8	5.3	78.0*
Clc1ccc(-n2nnc(-c3nccs3)n2)cc1Cl	-3.8	/	/	3.5	-2.3	/
O=C(Nc1nccs1)[C@@H]1CCCN1S(=O)(=O)c1ccccc1F	/	/	-5.7	-0.4	1.0	0.0
CN(C)c1ccc(NC(=S)Nc2ccc3c(c2)c(=O)n(C)n3-c2ccc(C(C)(C)C)cc2)cc1	-1.8	-2.7	17.3	/	/	58.0*
Cc1ccc(S(=O)(=O)Nc2ccc3c(c2)C(=O)N([C@@H](C)CO)C[C@@H](C)[C@H](CN(C)C(=O)c2ccccc2)OCCCC[C@H](C)O3)cc1	-3.3	-3.9[16.7 µM]	-5.8	/	/	-42.7[16.7 µM]
O=C(C[C@@H]1C=C[C@H](NC(=O)c2ccccc2)[C@@H](CO)O1)NCc1ccncn1	-3.5	/	7.0	/	/	-9.4[16.7 µM]
CO[C@H]1CN(C)C(=O)c2ccc(NC(=O)Nc3cccc(Cl)c3)cc2OC[C@H](C)NC[C@@H]1C	40.8	8.5[16.7 µM]	-1.3	/	/	13.1[16.7 µM]
COc1ccc2c3c([nH]c2c1)[C@@H](CO)N(Cc1ccccc1)CC31CCN(C(=O)c2cccnc2)CC1	/	/	9.8	/	/	-162.0[16.7 µM]
Cc1noc(C)c1NC(=O)Nc1ccc2c(c1)C(=O)N([C@@H](C)CO)C[C@H](C)[C@H](CN(C)S(=O)(=O)c1cccs1)OCCCC[C@H](C)O2	-0.4	4.2[16.7 µM]	-15.6	/	/	69.9*[16.7 µM]
COCc1ccc(C(=O)NC2CCSc3ccccc32)cc1 (stereo not given)	2.2	-2.2	75.8*	-3.7	-7.0	-5.8

Bioassay records as filed in PubChem.
